Measurements published in ChEMBL document CHEMBL4513216, “Probing the Open Global Health Chemical Diversity Library for Multistage-Active Starting Points for Next-Generation Antimalarials” (ACS Infect Dis, 2020).

Experiment: Toxicity liver stage against HepG2, at 10uM
Format: cell-based
Parameters: test concentration 10 uM, cell line HepG2-A16-CD81EGFP
Conditions: human, HepG2-A16-CD81EGFP cells; read-out: INHIBITION
In short: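 Uninfected HepG2-A16-CD81EGFP cells, 3 × 10^3 per well, 1536-well, plated on prespotted compound at 10 μM final, parasite-free screening media added to match infected plates; puromycin 10 μM positive, DMSO 0.5% negative; run in parallel with 48 h PbLuc assay at 37 °C, 5% CO2; viability by CellTiter-Glo luminescence, normalized to controls.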

Structure (SMILES) | cytotoxicity at 10 µM [%]
CC(C)N1CCC(N2CCN(C3CCCCC3)CC2CCO)CC1 (stereo not given) | -9.63
CCN1CCN(C(=O)c2ccn(C)c(=O)c2)CC1 | 8.66
CS(=O)(=O)c1ccc(NCC2CCCO2)c(S(C)(=O)=O)c1 (stereo not given) | 3.72
Cc1ccc(CNC2(Cc3cc(-c4ccccc4)on3)COC2)o1 | -3.24
CCNC(=O)N1C[C@@H]2OCC(=O)N(Cc3cccnc3)[C@@H]2C1 | 7.95
CSc1ccc(CNC(=O)Cc2c(C)n[nH]c2C)cc1 | 4.16
CCCC(O)CN1CCC(=O)N(CCOC)Cc2cc3c(cc21)OCO3 (stereo not given) | 6.91
CO[C@@H]1CN(c2ccccc2)S(=O)(=O)[C@@]12CCN(CC1CC1)C2 | 1.84
CCOc1nn(CC)cc1-c1nnc(SCc2cccnc2)n1C | 5.97
Cc1cc(NC(=O)Cn2cnc(-c3cccs3)cc2=O)no1 | -0.243
O=C(NCc1ccccc1)N1CCC(Oc2ncccc2Cl)CC1 | 17
O=C(NC1CCN(c2nccs2)CC1)c1cccs1 | 4.17
Cc1nc(-c2nc(C(=O)N3CCOCC3)c3ccccn23)cn1C(C)C | 1.53
O=C(c1ccco1)N1CCC[C@]2(C[C@H](Oc3ncccc3F)CO2)C1 | 2.49
CCN1CC2(CC1=O)CN(C(=O)c1ccco1)CCN(C(=O)C(C)C)C2 (stereo not given) | -9.16
CC(C)NC(=O)N1CCN(C(=O)C(C)C)CC2(CC(=O)N(C)C2)C1 (stereo not given) | -0.704
O=C(N1CCOCC1)[C@@]12CCO[C@@H]1CCN(CC1CCC1)C2 | 11.1
CN(C)Cc1nnc2n1CCCN(C(=O)c1c[nH]cn1)C2 | 3.77
O=c1ccc(-c2cccs2)nn1CN1CCc2ccccc2C1 | 14.3
CC1CC(=O)c2cnc3nc(N4CCOCC4)[nH]c(=O)c3c2C1 (stereo not given) | 5.31
O=C(COc1coc(CN2CCCCC2)cc1=O)Nc1ccccc1Cl | 3.72
CCc1cnc(N2CC3(CCN(C(=O)c4ccoc4)C3)C2)nc1 | -8.37

Structure (SMILES) | cytotoxicity at 10 µM [%]
CCn1nccc1CNC(=O)C1CCC1 | -2.17
COc1ccc(OC)c(Nc2nc3c(C)nn(C)c3c(=O)n2C)c1 | -2.73
Cn1nc(C(=O)NC2CC(C)(C)NC(C)(C)C2)cc1NC(=O)C1CC1 | 0.754
CCn1cc(NS(=O)(=O)c2ccc(F)cc2)c(C(=O)NCC(C)C)n1 | 6.6
CC(C)(C)C(=O)N1CCCC1(C(=O)N1CCCC1)c1cnccn1 (stereo not given) | 4.84
O=C(NCCc1cc(N2CCOCC2)nc(NC2CC2)n1)C1CC1 | -0.995
Cn1cnc(S(=O)(=O)N2CCCC2c2cnccn2)c1 (stereo not given) | -28.4
CC(=O)N[C@@H]1CN(C(=O)c2cnc3ccccc3c2)C[C@H]1O | -12.1
Cc1c(C(=O)N2CC(Cc3nccc4ccn(C)c34)C2)cnn1C | -26.3
Cc1noc(C)c1-c1cncc(CC2CCN(C(=O)c3cc[nH]n3)C2)n1 (stereo not given) | -17.4
O=C(C1CCCC1)N1CCC(c2ccnc(Nc3cnccn3)n2)C1 (stereo not given) | -24.6
Cc1noc(C)c1-c1cc(CC2CCN(C(=O)c3cc[nH]n3)C2)ncn1 (stereo not given) | -13.4
Cn1ccc(C(=O)N2CCOC(c3ccc(C(N)=O)cn3)C2)n1 (stereo not given) | -20
Cn1nc(C2CN(C(=O)c3ccncc3)C2)c2nccnc21 | -8.8
Cc1cc(-c2cnn(CCNC(=O)c3snnc3C)c2C2CC2)on1 | -7.16
Cc1noc(C)c1-c1cncc(C2CCCN2Cc2cncnc2)n1 (stereo not given) | 5.25
Cc1ccc(C)c(CC(=O)Nc2cccc(C(=O)N(C)C)n2)c1 | -6.56
CC1CCCCN1C(=O)c1cn(-c2ccc(C(F)(F)F)cn2)nn1 (stereo not given) | -56.5
CN(CCCc1ccccc1)C(=O)CCc1nc(-c2nnc[nH]2)no1 | -44.8
O=S(=O)(CCCn1cncn1)Cc1ccccc1Cl | -5.91
Cc1cccc(-c2ccc(C(=O)N3CCN(C4CC4)CC3)c(=O)[nH]2)c1 | 13.2
CC(C(N)=O)N1CCN(c2ncc(Br)cn2)CC1 (stereo not given) | 3.23

Structure (SMILES) | cytotoxicity at 10 µM [%]
CC(C)(C)OC(=O)N[C@H]1CCN(c2cncc(Br)c2)C1 | -52.8
CC(C)c1noc(C(C)N2CCC(c3nc4ccccc4o3)CC2)n1 (stereo not given) | 8.05
CC(CNC(=O)CCc1ccccn1)c1ccsc1 (stereo not given) | -3.3
CC(NC(=O)CCCN(C)C)c1cn(-c2ccccc2)nn1 (stereo not given) | -22.7
CNC(=O)c1cccnc1NCc1ccc(Cn2cccn2)cc1 | 17.9
Cc1ccsc1C(Cc1ccccc1)NC(=O)CNC(=O)C1CC1 (stereo not given) | 11.6
COCCS(=O)(=O)Cc1csc(NC(C)=O)n1 | -2.93
COc1ccc(C#N)cc1CSCCN1CCOCC1 | 6.14
CCN(C(=O)C1CC1)C(c1cccnc1)c1ccc2c(c1)CCO2 (stereo not given) | 1.46
Cc1csc(CCNC(=O)Nc2cc(C(F)(F)F)c[nH]c2=O)n1 | 8.13
Cc1c(NCC(C)(C)C)cccc1C(=O)N(C)Cc1ncnn1C | 22.5
Cc1n[nH]c(C)c1C1CCCN1C(=O)NCC(=O)Nc1ccccc1 (stereo not given) | 4.23
COc1cc(OC)cc(C2(O)CCN(Cc3nc(C)c(C)o3)CC2)c1 | -7.06
Cc1cc(C)cc(C2(C(=O)NCC(C)CN3CCCC3=O)CC2)c1 (stereo not given) | 1.42
N#Cc1c(N2CCN(CC3CCOC3)CC2)nc2ccccn12 (stereo not given) | 1.37
Cc1cccc(OCCSCCn2nc3ccccn3c2=O)c1 | 6.47
Cc1noc(C)c1CNC(C(=O)N1CCOCC1)C(C)C (stereo not given) | 4.55
O=C(c1cc(-n2cccn2)ccn1)N(CC(F)(F)F)C1CCCC1 | 5.49
Cc1ccc2cccc(S(=O)(=O)N(C)C3CCCN(C)C3)c2n1 (stereo not given) | 1.5
CSC(CNS(N)(=O)=O)c1cccc(Cl)c1 (stereo not given) | -14.3
CC(NCc1cccc(S(=O)(=O)N(C)C)c1)c1cccnc1 (stereo not given) | 1.56
CN(C(=O)C1CSCN1S(=O)(=O)c1ccc(F)cc1)C1CC1 (stereo not given) | 1.18

Structure (SMILES) | cytotoxicity at 10 µM [%]
O=C(c1ccco1)N1CCO[C@@H]2CNC[C@@H]21 | -108
c1cnc(N2CCOCC3(CNCCO3)C2)nc1 (stereo not given) | -112
CN1CCN(Cc2ccoc2)Cc2cccnc21 | 0.899
CN(C)c1ncc2c(n1)N(C)CCN(CC1CC1)C2=O | -1.36
CC[C@H](C)[C@H](N)C(=O)Nc1nc(-c2cnc(N(C)C)nc2)cs1 | -9.44
Cc1ncc(-c2ccnc(N3CCN(C)CC3)n2)c(-c2cccnc2)n1 | 4.36
CC(=O)N1CCN(Cc2ccc(C(F)(F)F)cc2F)CC(O)C1 (stereo not given) | -5.34
O=C(O)C1(Oc2ccc3ccccc3c2)CCN(c2ncccn2)CC1 | 1.46
O=C(CC1CCC1)N1CCCC(CO)(CC2CC2)C1 (stereo not given) | 7.18
O=C(CN1CCc2onc(-c3ccccc3F)c2C1)NC1CC1 | 14.6
O=C(c1cccnc1O)N1CCC2(CCCO2)CC1 | 7.28
COc1ccccc1CCN1CCCC(CN(C)Cc2ccc(C)o2)C1 (stereo not given) | -0.813
CN(Cc1cccc(-n2cccn2)c1)C(=O)c1cccc(N(C)C)c1 | -0.809
O=C(c1ccc[nH]1)N1CCc2c(cccc2S(=O)(=O)N2CCOCC2)C1 | -15
O=C(N[C@@H]1CCN(Cc2cc3ccccc3s2)C[C@H]1O)c1cccnc1 | -7.57
COc1nc2ccccc2cc1CN1CCCC(CNC(C)=O)C1 (stereo not given) | 1.9
Cn1ccc(C(=O)N2CCCN(CCCc3ccccc3)CC2)cc1=O | -0.942
O=c1[nH]c(NCc2cccc(-c3ccccc3)c2)nc2c1CCNC2 | 3.3
Cc1nonc1CN1CC[C@@](O)(C2CCC2)[C@H](C)C1 | 17.5
COc1cc(CNc2cnn(CC(F)F)c2)ccc1O | 0.553
CC1CN(C)CCN1CC(=O)NCCOc1cccc(F)c1 (stereo not given) | -11.7
CN(C)c1cc(CNC(=O)Nc2ccc(C#N)cc2)ccn1 | -5.66

Structure (SMILES) | cytotoxicity at 10 µM [%]
CCc1nc(C2CCCN2CCS(=O)(=O)c2ccccc2)no1 (stereo not given) | -8.1
COc1c(C)cnc(CN(C)C(=O)c2cccnc2N(C)C)c1C | -12.3
O=C(CCNC(=O)c1ccoc1)Nc1ccccc1F | -8.38
COc1c(C)cnc(CN(C)C(=O)c2ccccn2)c1C | 0.22
CN(Cc1ccc2c(c1)OCCO2)C(=O)Cn1cccnc1=O | 3.01
Cn1cc(C(=O)N2CCCC(n3cccn3)C2)c2ccccc21 (stereo not given) | 5.2
Cc1cnn(C2CCCN(C(=O)Cc3cn4ccccc4n3)C2)c1 (stereo not given) | -3.15
CCc1nc(CN2CCCC(NCc3ncc(C(C)(C)C)o3)C2)no1 (stereo not given) | 1.97
Cc1ccc(C)c(CSc2nnc(C(N)C(C)C)o2)c1 (stereo not given) | 9.24
Cn1cc(CN2CCC(c3cc(COc4cccc(Cl)c4)[nH]n3)C2)cn1 (stereo not given) | -2.93
O=S(=O)(N1CCCCC1)N1CCc2nc(C3CCNCC3)ncc2C1 | -4.15
Cn1ccnc1C(=O)N[C@@H]1CN(Cc2cccs2)[C@@H]2CCCO[C@@H]21 | 3.16
Cc1ccc(C(=O)N2CC[C@@H]3CN(C4CCOCC4)CCO[C@@H]3C2)o1 | -121
Cc1ccc(CN2CCc3c(COC(C)C)nn(C)c3C2)s1 | 0.661
Cc1cc(CN2CCC3(CC2)COC(COCC2CC2)C3)no1 (stereo not given) | -107
Cc1cccc(CO[C@H]2CN(c3nnc(C)s3)[C@@H]3CCCO[C@H]23)n1 | 4.47
CCOC(=O)[C@H]1CNC[C@H]1C(=O)OCC | 9.24
CCOCCN1CCO[C@H]2[C@H](OCc3ccccn3)CC[C@@H]21 | -113
O=C([C@H]1CN(Cc2nccs2)C[C@H]2OCC[C@@H]12)N1CCCCO1 | -111
Cc1ccccc1CN1CCC2(COCc3cnc(N(C)C)nc32)C1 (stereo not given) | -8.22
Cc1nnc(N2CCCC3(CN(Cc4cccnc4)CCO3)C2)o1 (stereo not given) | 4.96
CCS(=O)(=O)N1C[C@@H]2C[C@H](C(=O)N(C)C)[C@H](C1)O2 | 5.58
